The source of these data is ChEMBL document CHEMBL1212858, “New bioactive halenaquinone derivatives from South Pacific marine sponges of the genus Xestospongia” (Bioorg Med Chem, 2010).

What is called IC50 is the midpoint of a concentration-inhibition curve.

Data set [1] is described as follows: Selectivity ratio of IC50 for african green monkey (Cercopithecus aethiops) Vero cells to IC50 for chloroquine-resistant Plasmodium falciparum FcB1. Format: ADME, cell-based. As to conditions: read-out: Ratio IC50. A digest of the protocol: (§1)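 Compounds were serially diluted from a 10 mg/mL DMSO stock into medium and added to VERO cells (10^5 cells/well) or to synchronised ring-stage P. falciparum (2% haematocrit, 1% parasitaemia). Read-out was 3H-hypoxanthine incorporation, with IC50 read graphically. Triplicates, three independent times; doxorubicin and chloroquine as controls.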

For data set [2], the target named is Protein farnesyltransferase (Homo sapiens, UniProt P49354+P49356). Nature of the data set: Inhibition of human FTase after 15 mins by fluorimetric analysis. Format: protein-complex assay. A digest of the protocol:
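Partially purified human FTase (1.5 mg/mL, 5 µL per 1 mL peptide solution) with dansyl-GCVLS peptide in Tris/HCl pH 7.5 buffer with DTT, MgCl2, ZnCl2 and 0.18% octyl-D-glucopyranoside in place of CHAPS. Inhibitors added from DMSO; started with farnesyl pyrophosphate (10 µM stock). Fluorescence (ex 340/em 486 nm) read 15 min at 30 °C; duplicates, run twice.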

Data set [3] in a line: Inhibition of Saccharomyces cerevisiae FTase after 15 mins by fluorimetric analysis. A digest of the protocol:
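Partially purified recombinant yeast FTase (2.2 mg/mL, 0.1 mL per 7.0 mL peptide solution) with dansyl-GCVLS peptide in 53 mM Tris/HCl pH 7.5, 5.8 mM DTT, 6 mM MgCl2, 12 µM ZnCl2, 0.09% CHAPS. Inhibitors added from DMSO; started with farnesyl pyrophosphate (10 µM stock). Fluorescence (ex 340/em 486 nm) followed 15 min at 30 °C; duplicates, run twice.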

For data set [4], the system named is Plasmodium falciparum. In words: Antiplasmodial activity against chloroquine-sensitive Plasmodium falciparum 3D7 after 48 hrs. Format: functional, organism-based. Particulars: 3D7, 48 h. A digest of the protocol: (§2)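 Ring-stage P. falciparum cultures synchronised by magnetic purification plus D-sorbitol lysis. Compounds from a 10 mg/mL DMSO mother solution were serially diluted in culture medium and incubated 48 h with parasitised erythrocytes (2% haematocrit, 1% parasitaemia). Growth was followed by 3H-hypoxanthine incorporation (9.25 kBq/well). IC50 was read graphically from inhibition–concentration plots. Triplicates, three independent experiments; chloroquine as positive control.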

Data set [5] has as its target T1, Phospholipase A2 (Apis mellifera, UniProt P00630).
T1 sequence (P00630 whole entry): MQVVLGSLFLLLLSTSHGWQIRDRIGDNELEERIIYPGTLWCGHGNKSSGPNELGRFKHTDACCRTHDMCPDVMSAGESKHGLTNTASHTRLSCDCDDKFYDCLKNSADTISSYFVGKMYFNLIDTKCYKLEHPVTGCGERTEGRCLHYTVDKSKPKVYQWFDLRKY
Nature of the data set: Inhibition of bee venom phospholipase A2 after 5 mins by spectrophotometric analysis. The method in brief: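 Colorimetric assay with Apis mellifera venom PLA2, added as 2 µL of a 1 mg/mL […]. Test material in DMSO was preincubated with the enzyme for 1 h at 25 °C. Substrate solution was then added: L-α-phosphatidylcholine 3.5 mM, phenol red 0.055 mM, NaCl 100 mM, CaCl2 10 mM, Triton 7 mM, pH 7.6. Absorbance at 550 nm was read at 0 and 5 min, in duplicate. Manoalide as positive control.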

Data set [6] relates to Plasmodium falciparum. In words: Antiplasmodial activity against chloroquine-resistant Plasmodium falciparum FcB1 after 48 hrs. Format: functional, organism-based. Particulars: FcB1/Columbia. The method in brief: as §2
The subject of data set [7] is Vero. Nature of the data set: Cytotoxicity against african green monkey Vero cells assessed as inhibition of [3H]hypoxanthine incorporation after 48 hrs. Particulars: Chlorocebus sabaeus. Format: cell-based. A digest of the protocol: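 VERO cells (10^5 cells/well) exposed 48 h to serial dilutions in culture medium of a 10 mg/mL DMSO mother solution; growth inhibition by 3H-hypoxanthine incorporation (9.25 kBq/well). Highest concentration tested 20 µg/mL. IC50 read graphically from inhibition-versus-concentration plots; triplicates on three independent occasions, mean ± SEM (n = 3). Doxorubicin positive control.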

The nature of data set [8]: Selectivity ratio of IC50 for african green monkey (Cercopithecus aethiops) Vero cells to IC50 for chloroquine-sensitive Plasmodium falciparum 3D7. The data set is classed as ADME, cell-based. Particulars: read-out: Ratio IC50. A digest of the protocol: as §1

Where a name gives a salt, the structure may show the parent alone.

Consider `C[C@@]12CCC(=O)c3coc(c31)C(=O)c1cc3c(cc12)C(=O)C1=C(C3=O)S(=O)(=O)CCN1` [3-KETOADOCIAQUINONE A], for which the selectivity ratio in data set [1] and in data set [8] was 5 throughout. In addition, the IC50 in data set [2] was 4.19 µM; in data set [3] it was 1.48 µM; in data set [4] it was 1.67 µM; in data set [5] it was 140 µM; in data set [6], 1.08 µM; in data set [7], > 45 µM.
As for `C[C@@]12CCC(=O)c3coc(c31)C(=O)c1cc3c(cc12)C(=O)C1=C(NCCS1(=O)=O)C3=O` [3-KETOADOCIAQUINONE B], the selectivity ratio in data set [1] and in data set [8] was 5 in each case. Moreover, the IC50 was 9.27 µM in data set [2]; 3.75 µM in data set [3]; 4.12 µM in data set [4]; 105 µM in data set [5]; 3.89 µM in data set [6]; > 45 µM in data set [7].
As for `COc1cccc2c1C(=O)c1c(O)c3c(c(O)c1C2=O)C[C@@](O)(C(=O)CO)C[C@@H]3O[C@H]1C[C@H](N)[C@H](O)[C@H](C)O1` [DOXORUBICIN], the IC50 in data set [7] was 5.12 µM.
Consider `C[C@@]12CCC(=O)c3coc(c31)C(=O)c1cc3c(O)ccc(OS(=O)(=O)O)c3cc12` [HALENAQUINOL SULFATE SODIUM], for which the IC50 in data set [2] is 21.5 µM; in data set [3], 16.1 µM; in data set [4], > 24 µM; in data set [5], 1000 µM; in data set [6] it was > 24 µM; in data set [7] it was > 48 µM.
`C[C@@]12CCC(=O)c3coc(c31)C(=O)c1cc3c(cc12)C(=O)C=CC3=O` [HELENAQUINONE]: the IC50 is 0.93 µM in data set [2]; 1.57 µM in data set [3]; > 30 µM in data set [4]; 3.7 µM in data set [5]; > 30 µM in data set [6]; > 60 µM in data set [7].
`CC1=C(CC/C(C)=C/CCC2=CC[C@H](C3=CC(=O)O[C@H]3O)O[C@H]2O)C(C)(C)CCC1` [MANOALIDE] showed an IC50 in data set [5] of 0.5 µM.
For `CC1=CCCC2(C)C1=C(O)C(=O)c1cc3c(cc12)C(=O)C=CC3=O` (stereo unspecified) [ORHALQUINONE], the selectivity ratio in data set [1] and in data set [8] was 5 throughout. Besides, the half-inhibitory concentration (IC50) is 0.41 µM in data set [2]; 0.4 µM in data set [3]; 10.9 µM in data set [4]; 1570 µM in data set [5]; 9.22 µM in data set [6]; > 62 µM in data set [7].
Regarding `C[C@@]12CC[C@H](O)[C@@H]3COC(=C31)C(=O)c1cc3c(cc12)C(=O)CC[C@@H]3O` [TETRAHYDROHALENAQUINONE A], the IC50 in data set [2] was > 30 µM; in data set [3], > 30 µM; in data set [4], > 29 µM; in data set [5], 600 µM; in data set [6], > 29 µM; in data set [7], > 58 µM.
Turning to `C[C@@]12CC[C@H](O)[C@@H]3COC(=C31)C(=O)c1cc3c(cc12)C(O)CCC3=O` (stereo partly specified) [XESTOSAPROL A], the IC50 was > 30 µM in data set [2]; > 30 µM in data set [3]; > 29 µM in data set [4]; 1000 µM in data set [5]; > 29 µM in data set [6]; > 58 µM in data set [7].
Take `CO[C@]12OC(O)C3=C1[C@@](C)(CCC3=O)c1cc3c(OS(=O)(=O)O)ccc(O)c3cc1C2=O` (stereo partly specified) [XESTOSAPROL C METHYLACETAL]: the IC50 in data set [2] was 4.34 µM; in data set [3], 6.71 µM; in data set [4], > 21 µM; in data set [5] it was 570 µM; in data set [6] it was > 21 µM; in data set [7] it was > 42 µM.
